Tests used:
DIO mice [1] = assay: Efficacy of 5A1MQ in DIO mice: body weight, whole-body composition, food intake; format: in vivo, mouse; settings: for absolute fat mass gain: by study termination, control 4.7 g
Procedure, shortened: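 Male C57BL/6 mice (~18 weeks) kept on HFD for ≥12 weeks, singly housed, stabilised at ~40–50 g. After handling and 3 days of sham saline SC injections, randomised by baseline body composition (n=8/group). Saline, 10 or 32 mg/kg/day SC once daily at 4–5 PM for 30 days. Weight and food intake measured twice weekly; EchoMRI on days −1, 8, 15, 23, 29. Two-way repeated-measures ANOVA with FDR correction; ANCOVA with body weight covariate; mean ± SEM.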

DIO mice [2] = assay: Non-fasted; format: in vivo, mouse
Procedure, shortened: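 HFD-fed obese male C57BL/6 mice (n=8/group) received saline, 10 or 32 mg/kg/day SC once daily. Tail blood was taken noon–1 PM without fasting on days −7, 0, 7, 14, 21 and 28. Glucose read by test strip; plasma insulin by ELISA. Change expressed from Day 0 baseline.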

DIO mice [3] = assay: Oral glucose tolerance test; format: in vivo, mouse; settings: Day 21, high-dose 32 mg/kg/day SC vs control and low-dose
Procedure, shortened: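 Performed on day 21 in obese HFD mice dosed daily SC (saline, 10 or 32 mg/kg/day). After fed-state bleed, mice fasted 4 h, receiving their treatment at 3 h of fasting. One hour post-dose, 2 g/kg oral glucose bolus. Blood glucose at 0, 15, 30, 60 and 120 min; plasma insulin at 0 and 15 min.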

DIO mice [4] = assay: Terminal liver weight, histopathology, F4/80 and liver triglycerides in DIO mice; format: in vivo, mouse
Procedure, shortened: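 Terminal day-30 livers from obese HFD mice treated daily SC (saline, 10 or 32 mg/kg/day; dosed 1 h pre-sacrifice, 4 h fast). Whole liver weighed. Left-lobe sections flash-frozen for triglyceride assay or formalin-fixed, paraffin-embedded for H&E and F4/80 IHC. Outputs: steatosis, inflammation, ballooning and NAS scores; hepatocyte count; cross-sectional area; F4/80-stained area by image analysis.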

DIO mice [5] = assay: Terminal serum chemistry and complete blood count in DIO mice; format: in vivo, mouse
Procedure, shortened: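 Day-30 cardiac-puncture blood (~700 μL) from obese HFD mice given saline, 10 or 32 mg/kg/day SC daily. Mice were dosed 1 h before CO2 euthanasia after a 4 h fast. 300 μL used for complete blood count; 150 μL for serum chemistry (TG, ALT, AST, ketones, CK, LDH, lipids). Some endpoints analysed by Kruskal-Wallis test.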

[6] = Acute intravenous dosing plasma PK in mice; format: in vivo, mouse; settings: IV 5 mg/kg
Procedure, shortened: (§1)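 Male C57BL/6 mice (~8 weeks) fasted ~12 h before dosing; food returned 4 h post-dose. Single dose at 5 mg/kg IV (n=3) or 30 mg/kg PO (n=3). Saphenous cross-sampling at 0.0833 h (IV only), 0.25, 0.5, 1, 2, 4, 8, 12 h (PO only) and 24 h. K2EDTA plasma stored at −70°C, then LC-MS/MS. Mean ± SD.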

[7] = Acute oral dosing plasma PK in mice; format: in vivo, mouse
Procedure, shortened: as §1

[8] = Acute and repeat SC dosing plasma PK in mice; format: in vivo, mouse; settings: for Cmax: plasma
Procedure, shortened: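 Male C57BL/6 mice (18–20 weeks), non-fasted, on certified chow, group-housed. Acute arm (n=6): single 25 mg/kg SC. Repeat arm (n=12): 25 mg/kg SC once daily for 5 days. Plasma stored at −70°C and assayed by LC-MS/MS. Mean ± SD.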

[9] = Tissue distribution of 5A1MQ after repeat SC dosing in mice; format: in vivo, mouse
Procedure, shortened: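 Male C57BL/6 mice (18–20 weeks) given 25 mg/kg SC once daily for 5 days. On day 5, subsets (n=3/timepoint) bled by cardiac puncture at 1, 4 and 8 h post-dose. Epididymal white fat, liver and quadriceps collected terminally and stored at −70°C. Plasma and tissue levels measured by LC-MS/MS; tissue-to-plasma ratios derived.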

[10] = Terminal liver 5A1MQ concentration in DIO mice; format: in vivo, mouse; settings: high-dose 32 mg/kg/day SC, ~1–2 h post-dosing on Day 30
Procedure, shortened: (§2)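 On day 30, obese HFD mice were dosed (saline, 10 or 32 mg/kg/day SC) 1 h before euthanasia, fasted 4 h, and killed by CO2. Left liver lobe cut into ~30 mg sections, flash-frozen, and assayed by LC-MS/MS for test compound and 1-MNA. Quantitation limit 1 ng/mL.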

1-MNA = assay: Terminal liver 1-MNA level in DIO mice; format: in vivo, mouse; settings: high-dose 32 mg/kg/day SC, ~1–2 h post-dosing on Day 30
Procedure, shortened: as §2

mouse NNMT = molecular target: T1, mouse NNMT (Mus musculus, UniProt O55239); assay: In vitro biochemical assay against mouse NNMT enzyme
T1 sequence (O55239 1-264): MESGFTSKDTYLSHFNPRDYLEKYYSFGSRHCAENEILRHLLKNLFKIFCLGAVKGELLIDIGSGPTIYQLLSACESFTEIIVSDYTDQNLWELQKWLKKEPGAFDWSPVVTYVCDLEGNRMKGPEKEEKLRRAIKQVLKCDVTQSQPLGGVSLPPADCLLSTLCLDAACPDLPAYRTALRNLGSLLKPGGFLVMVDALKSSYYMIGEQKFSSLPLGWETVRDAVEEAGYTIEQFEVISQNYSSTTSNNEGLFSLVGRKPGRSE

[11] = Solubility in aqueous and simulated gastric fluids; format: physicochemical
[12] = Mouse plasma protein binding; format: in vitro ADME
[13] = Metabolic stability in cryopreserved mouse hepatocytes; format: in vitro ADME
[14] = test system: Cerep panel of major receptors, enzymes, and uptake transporter proteins; assay: Cerep off-target panel; settings: 10 μM
[15] = molecular target: T2, monoamine oxidase-A (MAO-A) (Homo sapiens, UniProt P21397); assay: Cerep panel: MAO-A inhibition; format: biochemical; settings: 10 μM
T2 sequence (P21397 1-527): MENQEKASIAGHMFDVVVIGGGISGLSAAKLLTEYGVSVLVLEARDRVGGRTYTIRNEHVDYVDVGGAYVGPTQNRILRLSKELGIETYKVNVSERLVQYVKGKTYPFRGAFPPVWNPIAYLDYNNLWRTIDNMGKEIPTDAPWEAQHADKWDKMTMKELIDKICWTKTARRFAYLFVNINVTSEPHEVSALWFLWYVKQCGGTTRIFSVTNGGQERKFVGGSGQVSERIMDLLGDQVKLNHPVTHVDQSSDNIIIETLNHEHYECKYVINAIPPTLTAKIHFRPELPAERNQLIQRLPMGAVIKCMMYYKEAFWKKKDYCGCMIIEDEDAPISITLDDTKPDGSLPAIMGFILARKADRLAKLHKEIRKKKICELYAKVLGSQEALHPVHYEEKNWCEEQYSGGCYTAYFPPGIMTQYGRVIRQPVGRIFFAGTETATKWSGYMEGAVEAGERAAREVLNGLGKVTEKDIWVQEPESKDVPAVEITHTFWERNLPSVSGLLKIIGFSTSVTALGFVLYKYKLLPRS

[16] = statistically significant only at the low dose (p<0.05 vs control)
[17] = SC 25 mg/kg once-daily for 5 days
[18] = SC 25 mg/kg single (acute) dose
[19] = SC 25 mg/kg once-daily x5, 1 h post-dose
[20] = SC 25 mg/kg once-daily x5, 8 h post-dose

Compound: C[n+]1cccc2c(N)cccc21 [5A1MQ, 5-amino-1-methylquinolium]
- longitudinal lean mass (DIO mice [1]; 10 and 32 mg/kg/day SC): no significant main treatment effect
- food intake (DIO mice [1]; 10 and 32 mg/kg/day SC, treatment effect): no main effect
- absolute fat mass gain (DIO mice [1]; high-dose 32 mg/kg/day SC): 1.3 g
- absolute fat mass gain (DIO mice [1]; low-dose 10 mg/kg/day SC): 4.7 g
- weekly fed-state blood glucose (DIO mice [2]; 10 and 32 mg/kg/day SC): did not alter
- fed-state plasma insulin decrease from baseline (Day 0) to Day 28 (DIO mice [2]; high-dose 32 mg/kg/day SC, control increased by 112%): 9%
- fed-state plasma insulin increase from baseline (Day 0) to Day 28 (DIO mice [2]; low-dose 10 mg/kg/day SC, control increased by 112%): 46%
- OGTT circulating glucose levels at 15- and 30-min post-bolus glucose (DIO mice [3]): significantly decreased
- OGTT plasma insulin at 15 min post-glucose loading (DIO mice [3]; p<0.0001): suppressed
- hepatocyte cell count (DIO mice [4]; 10 and 32 mg/kg/day SC, p<0.0001): significant main effects of treatment
- NAFLD activity score (NAS) (DIO mice [4]; 10 and 32 mg/kg/day SC, p<0.0001 high dose vs control): dose-dependent improvement
- whole-liver cross-sectional area (DIO mice [4]; 10 and 32 mg/kg/day SC, p=0.0015): significant main effects of treatment
- liver TG levels (DIO mice [4]; 10 and 32 mg/kg/day SC, p=0.0169): significantly reduced
- liver F4/80 signal (macrophage marker) (DIO mice [4]; high-dose 32 mg/kg/day SC vs control, p<0.05): significantly lowered
- terminal liver weight (DIO mice [4]; high-dose 32 mg/kg/day SC, control average 2.1 g): 1.4 g
- reduction in microvesicular steatosis compared to controls (DIO mice [4]; high-dose 32 mg/kg/day SC, p<0.01): 73%
- liver lobular inflammation (DIO mice [4]; p<0.01 high dose vs control): significantly reduced
- hepatocellular ballooning (DIO mice [4]; p<0.05 high dose vs control): significantly reduced
- decrease in monocytes vs control (DIO mice [5]; high-dose 32 mg/kg/day SC, p<0.001): 50%
- decrease in lymphocytes vs control (DIO mice [5]; high-dose 32 mg/kg/day SC, p<0.05): 31%
- serum ketone body levels (DIO mice [5]; p<0.0001 high dose vs control): dose-dependently decreased
- serum ALT (DIO mice [5]; p<0.001 high-dose vs control): dose-related decreases
- serum TG levels (DIO mice [5]; p<0.01 high-dose vs control): significantly lower
- serum AST (DIO mice [5]; p<0.01 low-dose vs control): dose-related decreases
- total white blood cell count (DIO mice [5]; p<0.05 high-dose vs control): significantly reduced
- serum CK (DIO mice [5]; [16]): significantly lowered
- serum LDH (DIO mice [5]; [16]): significantly lowered
- plasma clearance [6]: 101 mL/min/kg
- terminal half-life [6]: 6.3 h
- steady-state volume of distribution ([6]; estimated): 39 L/kg
- AUC0-∞ ([6]; plasma): 825 ng·h/mL
- Cmax ([6]; plasma): 2,009 ng/mL
- Tmax ([7]; PO 30 mg/kg): 4 h
- estimated terminal half-life ([7]; PO 30 mg/kg): 14.8 h
- oral bioavailability ([7]; PO 30 mg/kg vs IV 5 mg/kg): 3.5%
- AUC0-∞ ([7]; PO 30 mg/kg, plasma): 224 ng·h/mL
- Cmax ([7]; PO 30 mg/kg, plasma): 14.5 ng/mL
- Plasma AUC0-∞ [8, 17]: 4,687 ng*h/mL
- Tmax [8, 17]: ~ 15 minutes
- estimated terminal half-life (T1/2) [8, 17]: 12.8 h
- Cmax [8, 17]: 5,130 ng/mL
- Plasma AUC0-∞ [8, 18]: 7,031 ng*h/mL
- estimated terminal half-life (T1/2) [8, 18]: 13.3 h
- Tmax ([8]; SC 25 mg/kg single dose): ~ 15 minutes
- Cmax ([8]; SC 25 mg/kg single dose): 7,010 ng/mL
- EWAT-to-plasma ratio [9, 19]: 1.4
- liver-to-plasma ratio [9, 19]: 0.09
- mean total exposure level in liver [9, 19]: 83 ng/ng
- muscle-to-plasma ratio [9, 19]: 2.2
- EWAT-to-plasma ratio [9, 20]: 31.1
- liver-to-plasma ratio [9, 20]: 1.4
- muscle-to-plasma ratio [9, 20]: 17.0
- liver concentration of 5A1MQ [10]: 28.5 ng/g
- mean reduction in 1-MNA level in the liver relative to controls (1-MNA): 39%
- mouse NNMT IC50 (mouse NNMT): 0.078 µg/mL
- solubility ([11]; phosphate buffered saline): > 100 mg/mL
- solubility ([11]; simulated gastric fluids): > 10 mg/mL
- mouse plasma protein binding (Fb) [12]: 7%
- clearance [13]: 57.9 mL/min/kg
- half-life (T1/2) [13]: < 7 min
- activity against Cerep panel targets (all except MAO-A) [14]: no significant activity
- inhibition of monoamine oxidase-A (MAO-A) [15]: 67.4%

Source: PMC11622326 (Diabetes, obesity & metabolism, 2024)
